Here are results for 6 molecules from ChEMBL document CHEMBL1158001, “Cytotoxic isoprenylated flavans of Broussonetia kazinoki” (1999).

Converted amounts (≈) assume the structure as drawn. *1 amine or outer side, *2 acyl side, *3 side chain or, on linkers, in order; H or OH if unused. Where a SMILES comes first, the peptide text is derived from it. Bridges are numbered along the chain shown (N, C = ends). Roman numbers before positions name the chains, in order. [ ]: non-standard residue; d: D form. Actinocin(1to9) = Cc1c2oc3c(C)ccc(C(=O)[*:2])c3nc-2c(C(=O)[*:1])c(N)c1=O; NMeV = CN[C@H](C(=O)O)C(C)C; Sar = CNCC(=O)O

The test system of one assay is HT-3. Put plainly: Cytotoxicity against human HT-3 cells after 6 days by MTT assay. In kind it is functional. The following applies: for EC50: Homo sapiens, HT-3, 144 h, read-out: ED50 (the source's name). Put shortly:
(§1)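 Cells kept in DMEM with 10% FBS, 2 mM L-glutamine, penicillin and streptomycin. 1-3 × 10^3 cells/100 µL, attached 6 h, then fresh medium with a concentration series for 6 days at 37 °C in CO2, plus 10 mM HEPES pH 7.3. MTT (1 mg/mL in PBS) added for 4 h, formazan dissolved in DMSO, A550 read.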

The test system of a further assay is SiHa. Put plainly: Cytotoxicity against human SiHa cells after 6 days by MTT assay. In kind it is functional. The following applies: for EC50: Homo sapiens, SiHa, 144 h, read-out: ED50 (the source's name). Put shortly: as §1
In a further assay the test system is Ca-Ski. Nature of the assay: Cytotoxicity against human CaSki cells after 6 days by MTT assay. The note with it: 144 h, read-out: ED50 (the source's name). In kind it is functional. Put shortly:
as §1
(In general: Tetrazolium assays rely on reduction of a dye to a coloured formazan, in cell work by metabolically active cells.)

In a further assay the test system is T-24. Nature of the assay: Cytotoxicity against human T24 cells after 6 days by MTT assay. The assay is classed as functional. The note with it: T-24, 144 h, read-out: ED50 (the source's name). In outline: as §1
A short description of assay [1]: Cytotoxicity against human PLC/PRF/5 cells after 6 days by MTT assay. The assay is classed as functional. The note with it: PLC-PRF-5, 144 h, read-out: ED50 (the source's name). Put shortly:
as §1

Another assay relates to 212 (Mus musculus). Put plainly: Cytotoxicity against mouse 212 cells after 6 days by MTT assay. The following applies: 144 h, read-out: ED50 (the source's name).

Take `C=CC(C)(C)c1cc2c(cc1O)OC(c1cc(O)c3c(c1CC=C(C)C)CC(O)C(C)(C)O3)CC2` (stereo not given): the EC50 with HT-3 was 9.3 mg/L (≈ 19.4 µM); with SiHa, 9.3 mg/L (≈ 19.4 µM); in the assay with Ca-Ski, 8.2 mg/L (≈ 17.1 µM).

Consider `Oc1ccc(C2CCc3ccc(O)cc3O2)cc1` (stereo not given), for which the values for the EC50 with HT-3, in the assay with SiHa and with Ca-Ski were 11.6 mg/L (≈ 47.9 µM), 8.9 mg/L (≈ 36.7 µM) and 17.4 mg/L (≈ 71.8 µM), respectively.

Turning to `Cc1c2oc3c(C)ccc(C(=O)N[C@@H]4C(=O)N[C@H](C(C)C)C(=O)N5CCC[C@H]5C(=O)N(C)CC(=O)N(C)[C@@H](C(C)C)C(=O)O[C@@H]4C)c3nc-2c(C(=O)N[C@@H]2C(=O)N[C@H](C(C)C)C(=O)N3CCC[C@H]3C(=O)N(C)CC(=O)N(C)[C@@H](C(C)C)C(=O)O[C@@H]2C)c(N)c1=O` [DACTINOMYCIN] (I: T[dV]P[Sar][NMeV] / II: T[dV]P[Sar][NMeV]; ester I:1-I:C, II:1-II:C; linker I:N-II:N via Actinocin(1to9)), the ED50 in the assay on HT-3 is recorded as 5.6 ×10⁻⁴ ug/ml; in the assay with SiHa it was 8.1 ×10⁻⁴ ug/ml. Also, the values for the EC50 (with T-24; in assay [1]; in the assay on Ca-Ski) were 0.0015 mg/L (≈ 0.00119 µM), 0.0014 mg/L (≈ 0.00112 µM) and 0.0019 mg/L (≈ 0.00151 µM), respectively.

As for `C=CC(C)(C)c1cc(CCCc2cc(O)c3c(c2CC=C(C)C)CCC(C)(C)O3)c(O)cc1O` [KAZINOL D], the EC50 in the assay with 212 (Mus musculus) worked out at 7 mg/L (≈ 15.1 µM); in the assay with HT-3 it was 3.6 mg/L (≈ 7.75 µM); in assay [1], 3.3 mg/L (≈ 7.1 µM).

For the molecule `C=CC(C)(C)c1cc(CCCc2cc(O)c3c(c2CC=C(C)C)C=CC(C)(C)O3)c(O)cc1O` [KAZINOL K], in the assay with HT-3, the EC50 was 8.6 mg/L (≈ 18.6 µM).

Take `C=CC(C)(C)c1cc2c(cc1O)OC(c1cc(CC=C(C)C)c(O)c(O)c1CC=C(C)C)CC2` (stereo not given) [KAZINOL Q]: the EC50 in the assay on 212 (Mus musculus) was found to be 3.8 mg/L (≈ 8.21 µM); with HT-3, 4.3 mg/L (≈ 9.29 µM); in the assay on T-24 it was 2.3 mg/L (≈ 4.97 µM); with SiHa, 4.7 mg/L (≈ 10.2 µM); in assay [1], 3.5 mg/L (≈ 7.57 µM).
